Data as given in ChEMBL document CHEMBL2163238, “Design, synthesis, and biological evaluation of N-alkylated deoxynojirimycin (DNJ) derivatives for the treatment of dengue virus infection” (J Med Chem, 2012).
Values after ≈ are worked out from the molar mass of the structure shown. Active and inactive are the calls of the source. The calls are words filed in the database; no cut-off is given here.

Key:
Dengue virus = test: Antiviral activity against 0.01 MOI DENV infected in human Huh7.5 cells assessed as reduction in viral […] protein level at 0.1 to 100 uM after 2 days by Western blotting; type: functional, organism-based; conditions: Huh-7
[1] = Metabolic stability in mouse liver microsomes at 60 mins; type: ADME, Microsome; conditions: read-out: Stability
[2] = Metabolic stability in rat liver microsomes at 60 mins; type: ADME, Microsome; conditions: read-out: Stability
[3] = Metabolic stability in human liver microsomes at 60 mins; type: ADME, Microsome; conditions: read-out: Stability
[4] = Cytotoxicity against BHK cells assessed as cell viability by MTT assay; type: cell-based, Mesocricetus auratus; conditions: hamster
dengue virus type 2 = test: Antiviral activity against 0.01 MOI DENV-2 NGC infected in BHK cells assessed as reduction in viral titer after 48 hrs; type: functional, organism-based
How it was run: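 BHK cells infected with DENV-2 New Guinea C at MOI 0.01 for 1 h. Inoculum removed, then compounds at 0.1–100 μM for 48 h at 37 °C. Supernatants titrated on Vero monolayers as 10-fold dilutions under 0.5% methylcellulose for 3–5 days. Foci detected by 4G2 immunostaining or crystal violet plaques. EC50 from dose–response curves, mean of 3 independent experiments.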

[5] = Cytotoxicity against MDBK cells assessed as cell viability by MTT assay; type: cell-based, Bos taurus; conditions: cattle
[6] = Antiviral activity against 1 MOI BVDV NADL infected in MDBK cells assessed as reduction in viral titer after 22 hrs; type: functional, cell-based, Bovine viral diarrhea virus 1-NADL; conditions: Bovine viral diarrhea virus isolates and strains, MDBK, 22 h
How it was run: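 MDBK cells (2×10^5) infected 24 h after seeding with BVDV NADL at MOI 1, with 1 h adsorption at 37 °C. Washed, then compounds at 0.1–100 μM. Media harvested 22 h post-infection and plaque-titrated on MDBK under 1% methylcellulose for 3 days. Plaques counted directly or after neutral red staining. EC50 from dose–response curves, mean of 3 independent experiments.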

Cytochrome P450 3A4 = Cytochrome P450 3A4 (Homo sapiens, UniProt P08684); test: (§1) Inhibition of human CYP3A4 using testosterone as substrate at 10 uM; type: ADME; conditions: 10 µM
How it was run: (§2)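 Inhibition of CYP isoforms with compound at 10 μM, reported as % inhibition. CYP3A4 run with midazolam or testosterone as substrate.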

CYP2D6 = CYP2D6 (Homo sapiens, UniProt P10635); test: Inhibition of human CYP2D6 at 10 uM; type: ADME
How it was run: (§3)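 Inhibition of CYP isoforms by compounds tested at 10 μM, given as percent inhibition; contract in vitro ADME panel.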

CYP3A4 [7] = target: T1, CYP3A4 (Homo sapiens, UniProt P08684); test: Inhibition of human CYP3A4 using midazolam as substrate at 10 uM; type: ADME; conditions: probe midazolam; how it was run: as §2
CYP2C19 = CYP2C19 (Homo sapiens, UniProt P33261); test: Inhibition of human CYP2C19 at 10 uM; type: ADME; how it was run: as §2
CYP2C9 = CYP2C9 (Homo sapiens, UniProt P11712); test: Inhibition of human CYP2C9 at 10 uM; type: ADME; how it was run: as §3
CYP1A2 = target: T2, CYP1A2 (Homo sapiens, UniProt P05177); test: Inhibition of human CYP1A2 at 10 uM; type: ADME; how it was run: as §2
T2 sequence (P05177 whole entry): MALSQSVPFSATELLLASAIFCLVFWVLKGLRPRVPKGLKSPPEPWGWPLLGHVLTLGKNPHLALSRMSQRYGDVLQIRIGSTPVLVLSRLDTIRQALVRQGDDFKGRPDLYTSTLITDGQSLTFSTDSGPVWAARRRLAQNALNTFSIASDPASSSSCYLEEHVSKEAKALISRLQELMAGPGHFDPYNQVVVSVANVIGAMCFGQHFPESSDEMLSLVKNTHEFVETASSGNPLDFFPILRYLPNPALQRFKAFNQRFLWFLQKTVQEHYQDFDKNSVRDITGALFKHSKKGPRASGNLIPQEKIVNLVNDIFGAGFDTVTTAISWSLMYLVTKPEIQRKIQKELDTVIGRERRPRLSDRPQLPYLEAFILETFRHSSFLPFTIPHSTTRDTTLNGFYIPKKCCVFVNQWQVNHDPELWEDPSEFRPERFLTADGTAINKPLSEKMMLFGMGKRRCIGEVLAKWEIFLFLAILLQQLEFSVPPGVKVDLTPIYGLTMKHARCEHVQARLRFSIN

[8] = Plasma protein binding in mouse plasma; type: ADME, cell-free; conditions: read-out: PPB (converted)
How it was run: (§4)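 Binding of compound to human, rat or mouse plasma protein, reported as % bound.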

[9] = Plasma protein binding in rat plasma; type: ADME, cell-free; conditions: read-out: PPB (converted); how it was run: as §4
[10] = Plasma protein binding in human plasma; type: ADME, cell-free; conditions: read-out: PPB (converted); how it was run: as §4
[11] = Aqueous solubility in PBS at pH 7.4; type: physicochemical; conditions: buffer
[12] = Aqueous solubility in PBS at pH 4; type: physicochemical; conditions: buffer
[13] = Cytotoxicity against human Huh7.5 cells assessed as cell viability by DRAQ5 and Sapphire 700 staining; conditions: huh-7
MDBK = test: Competitive inhibition of endoplasmic reticulum-resident alpha-glucosidase in MDBK cells infected with 1 MOI BVDV assessed as decrease in viral E2 protein mobility at 0.8 to 100 uM after 24 hrs by Western blotting; type: cell-based; conditions: Bos taurus
How it was run: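 MDBK cells infected with BVDV at MOI 1 for 1 h, then compounds at 0.8, 4.0, 20 and 100 μM. Cells lysed in Laemmli buffer, run on 12% polyacrylamide gel and transferred to nitrocellulose. BVDV E2 mobility probed with monoclonal WB166 and β-actin detected in parallel. IR-dye secondary antibody, Odyssey imaging.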

CYP3A4 [14] = target: T1, CYP3A4; test: as §1; type: ADME; conditions: probe testosterone; how it was run: as §2
[15] = Selectivity index, ratio of CC50 for BHK cells to EC50 for DENV-2 NGC infected in BHK cells
How it was run: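 BHK cells infected with DENV-2 New Guinea C at MOI 0.01 for 1 h, then compounds at 0.1–100 μM for 48 h at 37 °C. Supernatant titrated on Vero cells under 0.5% methylcellulose, 3–5 days; foci by 4G2 immunostaining or crystal violet plaques. EC50 from yield curves; MTT CC50 in uninfected BHK; SI = CC50/EC50.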

[16] = Selectivity index, ratio of CC50 for MDBK cells to EC50 for BVDV NADL infected in MDBK cells
How it was run: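 MDBK cells infected with BVDV NADL at MOI 1, 1 h at 37 °C, washed, then compounds at 0.1–100 μM. Media harvested at 22 h, plaque-titrated on MDBK under 1% methylcellulose for 3 days, neutral red or direct count. EC50 from yield curves; MTT CC50 in uninfected MDBK; SI = CC50/EC50.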

[17] = Oral bioavailability in Sprague-Dawley rat at 25 mg/kg; type: ADME, organism-based; conditions: in vivo
Rattus norvegicus [18] = test: Volume of distribution in Sprague-Dawley rat at 25 mg/kg, po; type: ADME, organism-based; set-up: dose 25 mg/kg, route oral; conditions: in vivo
[19] = Volume of distribution in Sprague-Dawley rat at 5 mg/kg, iv; type: ADME, organism-based; set-up: dose 5 mg/kg, route intravenous; conditions: in vivo
[20] = Plasma half life in Sprague-Dawley rat at 5 mg/kg, iv; type: ADME, organism-based; set-up: dose 5 mg/kg, route intravenous
Rattus norvegicus [21] = test: Acute toxicity in Sprague-Dawley rat assessed as occurrence of diarrhea at 200 mg/kg, po measured at 1 to 2 days; type: organism-based; set-up: dose 200 mg/kg, route oral; conditions: in vivo
How it was run: (§5)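 Single oral dose (25, 50, 100 or 200 mg/kg, or vehicle) given to 10-week-old male rats, 2 per group. Compound dissolved at 20 mM in PBS with 10% Solutol HS15, shaken 6 h at 37 °C. Animals observed 7 days for clinical signs, body weight and food consumption, then sacrificed on day 8.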

Rattus norvegicus [22] = test: Acute toxicity in Sprague-Dawley rat assessed as occurrence of soft feces at 50 to 100 mg/kg, po measured at 1 to 2 days; type: organism-based; set-up: route oral; conditions: in vivo; how it was run: as §5
Rattus norvegicus [23] = test: Acute toxicity in Sprague-Dawley rat assessed as body weight loss at 25 to 200 mg/kg, po after 7 days; type: organism-based; set-up: dose 25-200 mg/kg, route oral; conditions: in vivo, 168 h; how it was run: as §5
Rattus norvegicus [24] = test: Acute toxicity in Sprague-Dawley rat assessed as mortality at 25 to 200 mg/kg, po after 7 days; type: organism-based; set-up: dose 25-200 mg/kg, route oral; conditions: in vivo, 168 h
in vivo = conditions: Sprague-Dawley, rat, po, 25 mg/kg

T1 sequence (P08684 whole entry): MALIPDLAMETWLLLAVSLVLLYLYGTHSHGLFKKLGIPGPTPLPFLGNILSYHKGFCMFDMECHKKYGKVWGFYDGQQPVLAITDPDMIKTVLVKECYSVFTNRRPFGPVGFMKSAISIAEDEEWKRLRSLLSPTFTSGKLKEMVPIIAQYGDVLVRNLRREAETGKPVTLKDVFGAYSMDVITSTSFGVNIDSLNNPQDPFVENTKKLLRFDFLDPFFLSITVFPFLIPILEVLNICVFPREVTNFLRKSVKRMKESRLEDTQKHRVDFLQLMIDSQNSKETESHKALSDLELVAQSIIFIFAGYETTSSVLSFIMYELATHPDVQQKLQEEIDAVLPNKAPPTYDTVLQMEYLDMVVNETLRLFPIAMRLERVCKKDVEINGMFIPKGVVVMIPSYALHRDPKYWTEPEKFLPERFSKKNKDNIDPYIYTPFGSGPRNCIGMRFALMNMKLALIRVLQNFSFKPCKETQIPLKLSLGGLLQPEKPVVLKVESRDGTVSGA
CYP2C19, sequence (P33261 whole entry): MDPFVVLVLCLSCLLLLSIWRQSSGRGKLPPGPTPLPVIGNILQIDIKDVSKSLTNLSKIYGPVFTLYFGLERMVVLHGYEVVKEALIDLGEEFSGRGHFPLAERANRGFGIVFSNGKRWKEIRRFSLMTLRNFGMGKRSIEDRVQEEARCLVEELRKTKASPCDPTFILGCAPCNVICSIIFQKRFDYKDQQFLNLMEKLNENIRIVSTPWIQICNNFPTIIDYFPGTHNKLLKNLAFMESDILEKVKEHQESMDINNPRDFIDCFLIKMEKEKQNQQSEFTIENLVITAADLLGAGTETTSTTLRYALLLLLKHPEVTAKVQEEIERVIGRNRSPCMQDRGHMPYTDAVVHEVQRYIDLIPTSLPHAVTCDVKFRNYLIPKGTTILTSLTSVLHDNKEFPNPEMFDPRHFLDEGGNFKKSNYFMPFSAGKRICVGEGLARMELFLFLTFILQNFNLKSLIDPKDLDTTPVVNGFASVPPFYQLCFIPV
CYP2D6, sequence (P10635 whole entry, canonical isoform): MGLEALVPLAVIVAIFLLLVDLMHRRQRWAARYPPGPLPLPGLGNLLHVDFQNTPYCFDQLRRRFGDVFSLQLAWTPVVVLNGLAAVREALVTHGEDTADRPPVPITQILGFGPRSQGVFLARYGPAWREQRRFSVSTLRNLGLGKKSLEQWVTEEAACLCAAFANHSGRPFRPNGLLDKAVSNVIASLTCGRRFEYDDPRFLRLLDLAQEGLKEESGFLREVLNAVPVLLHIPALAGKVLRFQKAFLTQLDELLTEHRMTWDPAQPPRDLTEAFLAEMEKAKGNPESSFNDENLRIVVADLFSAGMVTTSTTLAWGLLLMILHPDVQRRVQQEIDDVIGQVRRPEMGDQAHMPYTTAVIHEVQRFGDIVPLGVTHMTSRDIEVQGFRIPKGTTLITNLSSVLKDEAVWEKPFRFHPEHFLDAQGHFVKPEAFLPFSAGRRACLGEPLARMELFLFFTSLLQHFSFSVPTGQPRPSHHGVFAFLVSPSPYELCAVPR
CYP2C9, sequence (P11712 whole entry): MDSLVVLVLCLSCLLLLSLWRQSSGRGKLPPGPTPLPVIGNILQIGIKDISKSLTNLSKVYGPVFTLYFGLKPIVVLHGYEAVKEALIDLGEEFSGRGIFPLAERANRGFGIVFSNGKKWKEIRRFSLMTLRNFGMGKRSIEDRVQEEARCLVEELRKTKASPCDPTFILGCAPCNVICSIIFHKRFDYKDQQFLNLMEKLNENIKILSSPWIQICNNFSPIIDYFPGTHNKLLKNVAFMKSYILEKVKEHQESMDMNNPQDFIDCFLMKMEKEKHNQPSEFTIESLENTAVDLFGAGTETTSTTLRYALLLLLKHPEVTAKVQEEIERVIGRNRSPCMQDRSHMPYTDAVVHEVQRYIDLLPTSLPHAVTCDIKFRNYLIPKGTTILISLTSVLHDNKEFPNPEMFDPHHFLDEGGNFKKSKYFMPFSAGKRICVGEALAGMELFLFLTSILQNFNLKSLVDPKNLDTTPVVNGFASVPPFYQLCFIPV
Cytochrome P450 3A4, sequence (P08684 whole entry, canonical isoform): as the sequence (P08684 whole entry) above

Row | SMILES | Activity (Dengue virus) | remaining at 1 h [1] | remaining at 1 h [2] | remaining at 1 h [3] | CC50 [4] | Activity (dengue virus type 2) | EC50 (dengue virus type 2) | CC50 [5] | EC50 [6] | inhibition at 10 µM (CYP2D6) | inhibition at 10 µM (CYP3A4 [7]) | inhibition at 10 µM (CYP2C19) | inhibition at 10 µM (CYP2C9) | inhibition at 10 µM (CYP1A2) | fraction unbound [8] | fraction unbound [9] | fraction unbound [10] | solubility [11] | solubility [12] | Activity [13] | other results
1 | OC[C@@H]1[C@@H](O)[C@H](O)[C@@H](O)CN1CCCCCCOCc1ccccc1 | Active | 97% | 91% | 104% | > 500000 nM | Dose-dependent effect | 400 nM | > 500000 nM | 1500 nM | 9.1% | 6.6% | 14.2% | 10.7% | 17.3% | 0.47 | 0.51 | 0.48 | 288 µM (≈ 102 µg/mL) | 282 µM (≈ 99.7 µg/mL) | Non-toxic | inhibition (INH) (Cytochrome P450 3A4): 3.3%
2 | CCCOc1cccc(CCCN2C[C@H](O)[C@@H](O)[C@H](O)[C@H]2CO)c1 | Active | 87% | 97% | 99% | > 500000 nM | Dose-dependent effect | 300 nM | > 500000 nM | 1200 nM | 11% | 8.6% | 2.8% | 10.5% | 15.9% | 0.4 | 0.43 | 0.32 | 288 µM (≈ 97.8 µg/mL) | 281 µM (≈ 95.4 µg/mL) | Non-toxic | inhibition (MDBK): Active; inhibition at 10 µM (CYP3A4 [14]): 0.7%
3 | OC[C@@H]1[C@@H](O)[C@H](O)[C@@H](O)CN1CCCCCCOC1CCCCC1 | – | – | – | – | > 500000 nM | – | 1600 nM | 480000 nM | 400 nM | – | – | – | – | – | – | – | – | – | – | – | inhibition (MDBK): Active; Ratio CC50/EC50 [15]: >312; Ratio CC50/EC50 [16]: 1200
4 | CCC(O)(CC)CCCCCCN1C[C@H](O)[C@@H](O)[C@H](O)[C@H]1CO | Active | 104% | 98% | 99% | > 500000 nM | Dose-dependent effect | 6500 nM | > 500000 nM | 6200 nM | 1.2% | 21% | 37% | 9.6% | 7.9% | 0.6 | 0.7 | 0.67 | 315 µM (≈ 105 µg/mL) | 315 µM (≈ 105 µg/mL) | Non-toxic | inhibition (MDBK): Active; bioavailability [17]: 56%; inhibition at 10 µM (CYP3A4 [14]): 20.5%
5 | OC[C@@H]1[C@@H](O)[C@H](O)[C@@H](O)CN1CCCCCCOc1cc(F)ccc1F | Active | 91% | 79% | 91% | > 500000 nM | Dose-dependent effect | 400 nM | > 500000 nM | 500 nM | 11.4% | 10.9% | 1.6% | 7.1% | 24.4% | 0.23 | 0.32 | 0.26 | 292 µM (≈ 110 µg/mL) | 296 µM (≈ 111 µg/mL) | Non-toxic | inhibition (MDBK): Active; Vd (Rattus norvegicus [18]): 17.2 L/kg; Vd [19]: 3.1 L/kg; half-life [20]: 1.44 h; Activity (Rattus norvegicus [21]): Toxic; Activity (Rattus norvegicus [22]): Toxic; Activity (Rattus norvegicus [23]): Non-toxic; Activity (Rattus norvegicus [24]): Non-toxic; inhibition at 10 µM (CYP3A4 [14]): -1.9%; Tmax (in vivo): 4.2 h
6 | OC[C@@H]1[C@@H](O)[C@H](O)[C@@H](O)CN1CCCCCCOC1CCCCCC1 | Active | 92% | 90% | 89% | > 500000 nM | Dose-dependent effect | 500 nM | > 500000 nM | 1400 nM | 2.5% | 21.2% | -4.9% | 5% | 9% | 0.15 | 0.35 | 0.29 | 295 µM (≈ 106 µg/mL) | 286 µM (≈ 103 µg/mL) | Non-toxic | inhibition (INH) (Cytochrome P450 3A4): 3.1%
